From ChEMBL document CHEMBL1153823, “Design, synthesis, and biological evaluation of new 5-HT4 receptor agonists: application as amyloid cascade modulators and potential therapeutic utility in Alzheimer's disease” (J Med Chem, 2009)

Target: T1, 5-hydroxytryptamine receptor 4 (Homo sapiens, UniProt Q13639)
Test: Displacement of [3H]GR-113808 from human 5HT4 isoform E receptor expressed in rat C6 cells at 10 nM by liquid scintillation counting
Type: cell-based

T1 sequence (Q13639 whole entry, canonical isoform): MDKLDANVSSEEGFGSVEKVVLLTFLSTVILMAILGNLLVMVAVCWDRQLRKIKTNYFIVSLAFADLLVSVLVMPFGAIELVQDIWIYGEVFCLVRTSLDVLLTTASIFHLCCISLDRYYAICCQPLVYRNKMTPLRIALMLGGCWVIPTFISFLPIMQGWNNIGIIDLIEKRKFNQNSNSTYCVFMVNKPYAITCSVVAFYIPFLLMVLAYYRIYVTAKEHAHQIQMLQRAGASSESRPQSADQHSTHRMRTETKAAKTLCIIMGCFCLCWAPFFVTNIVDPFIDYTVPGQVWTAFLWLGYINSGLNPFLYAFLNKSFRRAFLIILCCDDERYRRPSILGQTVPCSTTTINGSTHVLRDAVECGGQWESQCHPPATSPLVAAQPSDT

Q: COc1cc(N)c(Cl)cc1C(=O)OCCN1CCC(CNC(=O)CCCc2ccccc2)CC1 was tested. Which Activity did it give?
A: Its Activity is 20%.

Q: How did the Activity turn out when COc1cc(N)c(Cl)cc1C(=O)OCCN1CCC(CNC(=O)CSc2ccccc2)CC1 was run?
A: Its Activity is 30%.

Q: How did the Activity turn out when COc1cc(N)c(Cl)cc1C(=O)OCCN1CCC(CNC(=O)CC(C)C)CC1 was run?
A: Its Activity is 20%.

Q: Which Activity does the source give for COc1cc(N)c(Cl)cc1C(=O)OCCN1CCC(CNC(=O)CCc2ccccc2)CC1 here?
A: The Activity was 20%.

Q: Which Activity does the source give for COc1cc(N)c(Cl)cc1C(=O)OCCN1CCC(NC(=O)CC2CCCCC2)CC1 here?
A: Its Activity is less than 10%.

Q: With COc1cc(N)c(Cl)cc1C(=O)OCCN1CCC(CNC(=O)c2ccc(C)nc2O)CC1 as the compound, how does the Activity read?
A: Its Activity is 10%.

Q: How did the Activity turn out when COc1cc(N)c(Cl)cc1C(=O)OCCN1CCC(NC(=O)Cc2ccc(Br)cc2)CC1 was run?
A: The Activity was 10%.

Q: COc1cc(N)c(Cl)cc1C(=O)OCCN1CCC(NC(=O)c2ccccc2F)CC1 was tested. Which Activity did it give?
A: Its Activity is 10%.

Q: Which Activity does the source give for COc1cc(N)c(Cl)cc1C(=O)OCCN1CCC(NC(=O)Cc2ccc([N+](=O)[O-])cc2)CC1 here?
A: Its Activity is 20%.

Q: How did the Activity turn out when COc1cc(N)c(Cl)cc1C(=O)OCCN1CCC(NC(=O)CCc2ccccc2)CC1 was run?
A: Its Activity is 20%.

Q: COc1cc(N)c(Cl)cc1C(=O)OCCN1CCC(NC(=O)CCCCc2ccccc2)CC1 was tested. Which Activity did it give?
A: Its Activity is less than 10%.

Q: Which Activity does the source give for COc1cc(N)c(Cl)cc1C(=O)OCCN1CCC(CNC(=O)Cc2ccc(Br)cc2)CC1 here?
A: Its Activity is 40%.

Q: For COc1cc(N)c(Cl)cc1C(=O)OCCN1CCC(CNC(=O)CCCNS(=O)(=O)c2ccc(C)cc2)CC1, which Activity is on record?
A: The Activity was greater than 50%.

Q: Which Activity does the source give for COc1cc(N)c(Cl)cc1C(=O)OCCN1CCC(CNC(=O)C(C)C)CC1 here?
A: The Activity was 20%.

Q: With COc1cc(N)c(Cl)cc1C(=O)OCCN1CCC(NC(=O)c2ccc([N+](=O)[O-])o2)CC1 as the compound, how does the Activity read?
A: Its Activity is less than 10%.

Q: For COc1cc(N)c(Cl)cc1C(=O)OCCN1CCC(NC(=O)CCC2CCCCC2)CC1, which Activity is on record?
A: The Activity was 0%.

Q: How did the Activity turn out when COc1cc(N)c(Cl)cc1C(=O)OCCN1CCC(NC(=O)c2ccc(C)nc2O)CC1 was run?
A: Its Activity is less than 10%.

Q: For COc1cc(N)c(Cl)cc1C(=O)OCCN1CCC(CNC(=O)c2ccccc2F)CC1, which Activity is on record?
A: The Activity was 20%.

Q: For COc1cc(N)c(Cl)cc1C(=O)OCCN1CCC(CNC(=O)c2ccsc2)CC1, which Activity is on record?
A: Its Activity is 10%.

Q: Which Activity does the source give for COc1cc(N)c(Cl)cc1C(=O)OCCN1CCC(CNC(=O)CC2CCCCC2)CC1 here?
A: Its Activity is 20%.

Q: For COc1cc(N)c(Cl)cc1C(=O)OCCN1CCC(CNC(=O)c2cccs2)CC1, which Activity is on record?
A: Its Activity is 20%.

Target: T1, 5-hydroxytryptamine receptor 4
Test: Agonist activity at human 5HT4 isoform E receptor expressed in rat C6 cells assessed as cAMP accumulation by radio-immunoassay relative to 5HT
Type: functional, cell-based
Procedure, shortened: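 C6 glial cells stably transfected with h5-HT4(e)R, grown to confluence, serum-free 4 h, then preincubated 15 min in serum-free medium with 5 mM theophylline and 10 µM pargyline.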

Q: With COc1cc(N)c(Cl)cc1C(=O)OCCN1CCC(CNC(=O)CCCNS(=O)(=O)c2ccc(C)cc2)CC1 as the compound, how does the EC50 read?
A: Its EC50 is 68 nM.

Target: T1, 5-hydroxytryptamine receptor 4
Test: Displacement of [3H]GR-113808 from human 5HT4 isoform E receptor expressed in rat C6 cells by liquid scintillation counting
Type: cell-based

Q: COc1cc(N)c(Cl)cc1C(=O)OCCN1CCC(NC(=O)CCCNCCCc2ccccc2)CC1 was tested. Which Ki did it give?
A: The Ki was 12 nM.

Q: Which Ki does the source give for COc1cc(N)c(Cl)cc1C(=O)OCCN1CCC(CNC(=O)CCCNS(=O)(=O)c2ccc(C)cc2)CC1 here?
A: Its Ki is 2 nM.

Target: T1, 5-hydroxytryptamine receptor 4
Test: Agonist activity at human 5HT4 isoform E receptor expressed in rat C6 cells assessed as cAMP accumulation at 10 nM by radio-immunoassay relative to 5HT
Type: functional, cell-based
Procedure, shortened: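 C6 glial cells stably transfected with h5-HT4(e)R, grown to confluence, serum-free 4 h, then preincubated 15 min in serum-free medium with 5 mM theophylline and 10 µM pargyline. […] Stopped with ice-cold perchloric acid; cAMP by radioimmunoassay; response normalized to 5-HT maximum.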

Q: COc1cc(N)c(Cl)cc1C(=O)OCCN1CCC(CNC(=O)CCCc2ccccc2)CC1 was tested. Which Emax did it give?
A: The Emax was 0%.

Q: Which Emax does the source give for COc1cc(N)c(Cl)cc1C(=O)OCCN1CCC(CNC(=O)CSc2ccccc2)CC1 here?
A: Its Emax is less than 10%.

Q: For COc1cc(N)c(Cl)cc1C(=O)OCCN1CCC(CNC(=O)CC(C)C)CC1, which Emax is on record?
A: The Emax was 40%.

Q: Which Emax does the source give for COc1cc(N)c(Cl)cc1C(=O)OCCN1CCC(CNC(=O)CCc2ccccc2)CC1 here?
A: The Emax was 20%.

Q: How did the Emax turn out when COc1cc(N)c(Cl)cc1C(=O)OCCN1CCC(CNC(=O)c2ccc(C)nc2O)CC1 was run?
A: Its Emax is 10%.

Q: With COc1cc(N)c(Cl)cc1C(=O)OCCN1CCC(NC(=O)CCCNCCCc2ccccc2)CC1 as the compound, how does the Emax read?
A: The Emax was 50%.

Q: With COc1cc(N)c(Cl)cc1C(=O)OCCN1CCC(NC(=O)Cc2ccc(Br)cc2)CC1 as the compound, how does the Emax read?
A: The Emax was 10%.

Q: Which Emax does the source give for COc1cc(N)c(Cl)cc1C(=O)OCCN1CCC(NC(=O)c2ccccc2F)CC1 here?
A: The Emax was 10%.

Q: COc1cc(N)c(Cl)cc1C(=O)OCCN1CCC(NC(=O)Cc2ccc([N+](=O)[O-])cc2)CC1 was tested. Which Emax did it give?
A: Its Emax is 20%.

Q: COc1cc(N)c(Cl)cc1C(=O)OCCN1CCC(NC(=O)CCc2ccccc2)CC1 was tested. Which Emax did it give?
A: Its Emax is less than 10%.

Q: For COc1cc(N)c(Cl)cc1C(=O)OCCN1CCC(CNC(=O)Cc2ccc(Br)cc2)CC1, which Emax is on record?
A: The Emax was 0%.

Q: For COc1cc(N)c(Cl)cc1C(=O)OCCN1CCC(CNC(=O)CCCNS(=O)(=O)c2ccc(C)cc2)CC1, which Emax is on record?
A: The Emax was greater than 70%.

Q: COc1cc(N)c(Cl)cc1C(=O)OCCN1CCC(CNC(=O)C(C)C)CC1 was tested. Which Emax did it give?
A: The Emax was 10%.

Q: For COc1cc(N)c(Cl)cc1C(=O)OCCN1CCC(CNC(=O)c2ccccc2F)CC1, which Emax is on record?
A: The Emax was 0%.

Q: For COc1cc(N)c(Cl)cc1C(=O)OCCN1CCC(CNC(=O)c2ccsc2)CC1, which Emax is on record?
A: The Emax was 0%.

Q: For COc1cc(N)c(Cl)cc1C(=O)OCCN1CCC(CNC(=O)CC2CCCCC2)CC1, which Emax is on record?
A: The Emax was less than -10%.

Q: With COc1cc(N)c(Cl)cc1C(=O)OCCN1CCC(CNC(=O)c2cccs2)CC1 as the compound, how does the Emax read?
A: Its Emax is less than 10%.
